Shown are actives, neighbours in structure and some others; about 1.1% of the full set was active somewhere.
Arrestin-AP2 inh – blocks beta-arrestin peptide binding to AP2 adaptin; FITC-arrestin peptide / GST-AP2 beads, flow cytometry; AP2 beta2 appendage carries R879A mutation; 0.31% of 340,000 active; inhibition, % at 10 µM;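 active means inhibition above a set limit, near 3 SD of compounds lacking own fluorescence, cut at about 54% in these data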
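Test system: GST-tagged AP2 beta2-adaptin appendage (R879A) on 4 µm glutathione beads; also added: fluorescein-tagged arrestin peptide at 50 nM final; timing: 12 min plus 1 h, RT; signal: flow cytometry, FL1 (488/535 nm); read-out: percent drop in bead-associated FITC signal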
SENP1 inh – blocks the human SENP1 SUMO protease catalytic domain. recombinant SENP1 catalytic domain, CyPet-SUMO1-YPet FRET cleavage. 0.21% of 360,000 active. inhibition, % at 10 µM. Q9P0U3;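 active means inhibition at least 30% at 10 µM, raw YFP signal under a set limit, fluorescence ratio 0.5 to 1.5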
Target sequence (Q9P0U3 419-644 limits assumed): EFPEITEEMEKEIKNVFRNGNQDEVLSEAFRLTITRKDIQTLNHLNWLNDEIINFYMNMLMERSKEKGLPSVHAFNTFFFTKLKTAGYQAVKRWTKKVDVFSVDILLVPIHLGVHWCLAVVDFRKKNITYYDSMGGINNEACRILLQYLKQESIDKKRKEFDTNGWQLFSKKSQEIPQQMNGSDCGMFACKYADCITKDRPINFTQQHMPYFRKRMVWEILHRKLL
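Assay system: hSENP1 catalytic domain, recombinant. Amount: SENP1 enzyme, 20 pM final. Schedule: 50 min reaction, RT, dark. Technique: FRET, CFP and YFP emission. Control set: no-enzyme wells low, DMSO-plus-enzyme wells high control.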
JMJD2C inh – blocks human GASC-1 demethylase activity. GST-JMJD2C(1-420) H3K9me3 demethylation, DELFIA europium. Q9H3R0. inhibition, % at 2.35 µM. 0.069% of 330,000 active;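 active means more than half of a compound's replicate wells show inhibition beyond 50%, single wells judged on their own value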;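 further: signal counts dimethyl H3K9 product captured on neutravidin plate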
FAS-TE inh – blocks the thioesterase domain of human fatty acid synthase; recombinant FAS-TE, OMFH fluorogenic substrate, fluorescence endpoint; inhibition, % at 15 µM; 0.67% of 360,000 active; P49327; AID 602261;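 active means compounds whose normalised, plate-corrected inhibition of enzyme fluorescence in the single-dose primary screen is 50% or more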
Hits are given with their value; n = inactive; x = no result given.

SMILES	Arrestin-AP2 inh	SENP1 inh	JMJD2C inh	FAS-TE inh
N#CCCN(C(=O)COC(=O)c1ccc2c(c1)OCO2)c1ccccc1	n	n	n	n
O=C(COC(=O)C1=NN(c2ccccc2)C(=O)CC1)Nc1nc(-c2ccc(F)cc2)cs1	n	n	n	n
CC(=O)Nc1ccc(S(=O)(=O)Nc2ccc3nc(C)sc3c2)cc1	n	n	n	n
CCOc1ccc(CCNC(=O)c2ccc3c(=O)[nH]c4c(C(=O)NC(C)C)sc(=S)n4c3c2)cc1	n	48.1	n	n
NC(=O)C1CCN(C(=O)c2cnn(-c3ccccc3)c2NC(=O)c2cccc(F)c2)CC1	n	n	75	n
O=C(Nc1ccc(Br)cc1Cl)c1ccc(OCC2CCCO2)cc1 (stereo not given)	n	n	n	n
C=CCCC(=O)N1C[C@H]2CON(C)[C@H]2C[C@H]1c1ccc(-n2ccnc2)cc1	x	n	x	n
CC(=O)c1ccc(OCC(O)CN2C(C)(C)CC(O)CC2(C)C)cc1 (stereo not given)	n	n	n	n
O=C(CN1c2ccccc2Sc2ccccc21)N/N=C/c1ccccc1	n	n	n	n
COc1cc(Br)cc(/C=C/c2ccc3cccc(O)c3n2)c1O	n	67	n	n
O=C1c2cc(Br)ccc2N(Cc2ccc(Br)cc2)S(=O)(=O)C1c1cc(Cl)c(Cl)cc1[N+](=O)[O-] (stereo not given)	n	n	n	82
Cc1ccc(-c2csc3nc4cc(C(=O)NC5CCC(O)CC5)ccc4c(=O)n23)cc1 (stereo not given)	n	n	66.6	n
Cc1cc2c(C)nc(N/N=C/c3ccc(F)cc3)nc2o1	n	n	n	n
CCCn1cc(CN2CCCC(CNC(=O)c3ccc(F)cc3)C2)c(C)n1 (stereo not given)	n	n	n	n
CSc1nc2c(c(=O)[nH]1)C(c1ccccc1Cl)CC(=O)N2 (stereo not given)	n	n	n	n
Cc1ccc(S(=O)(=O)Nc2ccc3cc([N+](=O)[O-])ccc3c2[N+](=O)[O-])cc1	n	53.0	x	n
C[C@H](CO)N1C[C@H](C)[C@@H](CN(C)C(=O)Nc2ccc3c(c2)OCO3)Oc2c(NC(=O)Nc3ccc(C(F)(F)F)cc3)cccc2C1=O	x	n	n	76
Cn1c(=O)c(-c2ccccc2)nn2c3ccccc3nc12	n	n	52.1	n
N#Cc1ccc(-c2ccc(F)cc2)nc1Oc1ccc(F)cc1	n	n	n	n
O=C1C=C(Nc2ccccc2O)c2ccccc2C1=O	n	30.3	n	n
COCC(=O)Nc1cc([N+](=O)[O-])ccc1OC	n	n	n	n
COc1ccc(C(=O)Nn2c(SCc3ccc([N+](=O)[O-])cc3)nc3ccccc3c2=O)cc1	n	n	n	52.2
CCC(C)(C)n1nnnc1C(C(C)C)N(CCN1CCOCC1)Cc1cc2cccc(C)c2[nH]c1=O (stereo not given)	n	n	n	n
C[C@@]12C(=O)Nc3ccc(F)cc3C(=O)N1[C@H]1c3cc(Br)ccc3OC[C@@H]1[C@@H]2c1ccccc1	n	n	n	89.1
Cc1ccc(OCC(=O)Nc2ccc([N+](=O)[O-])cc2)cc1	n	n	n	n
SMILES	Arrestin-AP2 inh	SENP1 inh	JMJD2C inh	FAS-TE inh
Cc1ccc(O)c(N=CC2=C(O)c3ccccc3C2=O)c1	n	42	n	n
COc1ccc(N2C(=O)C(Cl)=C(Oc3cccc(OC)c3)C2=O)cc1	n	n	n	52.3
Cn1c(N)c(C(=O)COC(=O)c2ccccc2C(=O)c2ccccc2)c(=O)n(C)c1=O	n	n	n	n
O=S(=O)(Nc1nc2ccccc2nc1Cl)c1ccc2ccccc2c1	n	n	n	n
CCCC(=O)Nc1ccc2c(c1)c1ccccc1n2CC	n	n	n	n
COc1ccc(C)cc1Nc1n[n+](-c2ccccc2)c(-c2ccc(N(C)C)cc2)s1	n	41	n	n
Cc1cccc(CS(=O)(=O)c2nnc([C@H](Cc3ccccc3)NC(=O)OC(C)(C)C)o2)c1	n	n	n	56.6
O=C(NC1CCOCC1)C1CCC(=O)N(CCc2cccc(F)c2)C1 (stereo not given)	n	n	n	n
CCCN1C(=O)c2ccc(C(=O)Nc3cc(C)ccc3O)cc2C1=O	n	n	57	n
CCOc1cc(C(=O)OCC(=O)c2c(N)n(C)c(=O)n(C)c2=O)cc(OCC)c1OCC	n	n	n	n
COc1ccc(C(=O)CCNc2cccc(Cl)c2)cc1	n	n	n	n
Cc1ccc2c(c1)C(=O)N1[C@H]3c4ccccc4OC[C@@H]3[C@H](c3ccccc3)[C@]1(C)C(=O)N2	n	n	n	71.2

Screens deposited in PubChem by several laboratories.
